Source: PubChem BioAssay AID493230 (Broad Institute, 2011)
Where “and” joins values, the source holds several entries; their conditions need not be identical. Equal entries are not always repeated. Calls of active or inactive are those of the source.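 Rule for the calls: active = VEGF mRNA rise whose fitted curve reaches 40% activation within the highest concentration tested on that sample; inactive = the rest, including effects opposite to expected.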

tested on: not listed separately; test: VEGF mRNA induction by HIF pathway activators, dose response, orthogonal assay for HIF pathway activator project, cell-based, U2OS, RT-PCR, dry powder, set 3 (AID 493230); conditions: U2OS VEGF mRNA induction, RT-PCR; at 38 µM (top of the series)
How it was run: (§1)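 Assay system: U2OS osteosarcoma cells / Medium: DMEM without phenol red, 10% FBS / Schedule: 24 h plating, then 24 h compound exposure at 37 °C / Technique: TaqMan RT-PCR, VEGF-A vs beta-actin / Benchmarks: DMSO control / Repeats: duplicates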

| SMILES | activation |
| --- | --- |
| CN1CCN(C(=O)c2cc(-c3ccccc3)on2)CC1 | -2.38% (inactive) |
| O=C(NCCN1CCCCC1)c1cc(-c2ccccc2)on1 | 2.31% (inactive) |
| Cc1ccc(NC(=O)c2cc(-c3ccccc3)on2)cn1 | 4.97% (inactive) |
| O=C(Nc1cnc2ccccc2c1)c1cc(-c2ccccc2)on1 | 4.77% (inactive) |
| O=C(c1cc(-c2ccccc2)on1)N1CCc2cccnc21 | -0.596% (inactive) |
| O=C(Nc1ncc(-c2ccccc2)o1)c1cc(-c2ccccc2)on1 | 6.52% (inactive) |
| Cn1c(NC(=O)c2cc(-c3ccccc3)on2)nc2ccccc21 | -8.77% (inactive) |
| Cc1cccc(CNC(=O)c2cc(-c3ccccc3)on2)c1 | 9.8% (inactive) |
| O=C(c1cc(-c2ccccc2)on1)N1CCC(CO)CC1 | 2.91% (inactive) |
| CN(C)CCNC(=O)c1cc(-c2ccccc2)on1 | -3.96% (inactive) |
| Cc1ccc(CNC(=O)c2cc(-c3ccccc3)on2)cc1 | -2.87% (inactive) |
| O=C(Nc1nc(-c2ccccc2)cs1)c1cc(-c2ccccc2)on1 | 12.2% (inactive) |
| O=C(c1cc(-c2ccccc2)on1)N1CCC(N2CCOCC2)CC1 | 12.2% (inactive) |
| O=C(NCC1CCCCC1)c1cc(-c2ccccc2)on1 | 5.37% (inactive) |
| O=C(c1cc(-c2ccccc2)on1)N1CCC(N2CCCC2)CC1 | 5.5% (inactive) |
| O=C(NC1Cc2ccccc2C1)c1cc(-c2ccccc2)on1 | -6% (inactive) |
| O=C(Nc1nnc(-c2ccccc2)s1)c1cc(-c2ccccc2)on1 | 2.88% (inactive) |
| O=C(Nc1ccc2ccccc2n1)c1cc(-c2ccccc2)on1 | 6.04% (inactive) |
| O=C(NCc1ccccc1)c1cc(-c2ccccc2)on1 | -3.24% (inactive) |

tested on: U2OS VEGF mRNA induction, RT-PCR; test: as above; conditions: not given
How it was run: as §1

| SMILES | AC40 |
| --- | --- |
| c1ccc(-c2nnc(-c3ccccn3)nc2NCCCN2CCOCC2)cc1 | 6.44 µM |
| CN(C)c1nc(-c2ccccn2)nnc1-c1ccccc1 | 6.76 µM |
| CN1CCN(c2nc(-c3ccccn3)nnc2-c2ccccc2)CC1 | 5.84 µM |
| c1ccc(-c2nnc(-c3ccccn3)nc2N2CCC(N3CCOCC3)CC2)cc1 | 6.33 µM |
| c1ccc(-c2nnc(-c3ccccn3)nc2NCCc2ccccn2)cc1 | 6.47 µM |
| c1ccc(-c2nnc(-c3ccccn3)nc2N2CCC(c3ccccc3)C2)cc1 (configuration not stated) | 1.05 µM |
| Cc1ccc(Nc2nc(-c3ccccn3)nnc2-c2ccccc2)cn1 | 4.94 µM |
| Cn1c(-c2ccccc2)cnc1Nc1nc(-c2ccccn2)nnc1-c1ccccc1 | 4.51 µM |
| O=C(Nc1cn2ccccc2n1)c1cc(-c2ccccc2)on1 | 5.31 µM |
| c1ccc(-c2nnc(-c3ccccn3)nc2Nc2cnc3ccccc3n2)cc1 | 1.48 µM |
| O=C(NCCCN1CCOCC1)c1cc(-c2ccccc2)on1 | 28 µM |
| CC(C)(C)CCNc1nc(-c2ccccn2)nnc1-c1ccccc1 | 0.782 µM and 0.753 µM |
| O=C(NCCCO)c1cc(-c2ccccc2)on1 | 15.7 µM |
| O=C(Nc1nc2ccccc2s1)c1cc(-c2ccccc2)on1 | > 38 µM (inactive) |
| C[C@H](Nc1nc(-c2ccccn2)nnc1-c1ccccc1)C1CCCCC1 | 1.06 µM |
| Oc1ccc(CN2CCc3ccccc3C2)c2cccnc12 | 3.02 µM and 6.18 µM |
| CCCCNC(=O)c1cc(-c2ccccc2)on1 | 25 µM |
| O=C(Nc1ncc2ccccc2n1)c1cc(-c2ccccc2)on1 | 29.4 µM |
| c1ccc(-c2cccc(CNc3nc(-c4ccccn4)nnc3-c3ccccc3)c2)cc1 | 0.529 µM |
| Cc1cccc(CNc2nc(-c3ccccn3)nnc2-c2ccccc2)c1 | 1.48 µM |
| Oc1ccc(CNC2Cc3ccccc3C2)c2cccnc12 | 12.9 µM |
| O=C(NCCN1CCOCC1)c1cc(-c2ccccc2)on1 | 29.1 µM |
| c1ccc(-c2nnc(-c3ccccn3)nc2NCCN2CCOCC2)cc1 | 7.65 µM |

| SMILES | AC40 |
| --- | --- |
| c1ccc(-c2nnc(-c3ccccn3)nc2NCC2CCOCC2)cc1 | 6.69 µM |
| OCCCNc1nc(-c2ccccn2)nnc1-c1ccccc1 | 8.68 µM |
| O=C(NCC1CC1)c1cc(-c2ccccc2)on1 | 24.9 µM |
| Cc1ccccc1CNC(=O)c1cc(-c2ccccc2)on1 | > 38 µM (inactive) |
| Cn1c(-c2ccccc2)cnc1NC(=O)c1cc(-c2ccccc2)on1 | 24.6 µM |
| Oc1ccc(CN2CCC(Cc3ccccc3)CC2)c2cccnc12 | 6.73 µM |
| O=C(c1cc(-c2ccccc2)on1)N1CCN(c2ccncc2)CC1 | 35.8 µM |
| c1ccc(-c2ccc(CNc3nc(-c4ccccn4)nnc3-c3ccccc3)cc2)cc1 | 0.276 µM |
| O=C(NCCCCO)c1cc(-c2ccccc2)on1 | 9.04 µM |
| O=C(NC1CCc2ccccc2C1)c1cc(-c2ccccc2)on1 (configuration not stated) | > 38 µM (inactive) |
| Cc1ccc(CNc2nc(-c3ccccn3)nnc2-c2ccccc2)cc1C | 0.83 µM |
| COc1cccc(CNc2nc(-c3ccccn3)nnc2-c2ccccc2)c1 | 1.21 µM |
| c1ccc(-c2cnc(Nc3nc(-c4ccccn4)nnc3-c3ccccc3)s2)cc1 | 0.433 µM |
| Cc1ccccc1CNc1nc(-c2ccccn2)nnc1-c1ccccc1 | 0.853 µM |
| c1ccc(-c2csc(Nc3nc(-c4ccccn4)nnc3-c3ccccc3)n2)cc1 | 0.495 µM |
| c1ccc(-c2nnc(-c3ccccn3)nc2N2CCN(c3ccncc3)CC2)cc1 | 2.91 µM |
| CC(Nc1nc(-c2ccccn2)nnc1-c1ccccc1)c1ccccc1 (configuration not stated) | 1.55 µM |
| C=CCNc1nc(-c2ccccn2)nnc1-c1ccccc1 | 4.08 µM |
| Cc1cccc(NC(=O)c2cc(-c3ccccc3)on2)n1 | > 38 µM (inactive) |
| C[C@@H](Nc1nc(-c2ccccn2)nnc1-c1ccccc1)c1ccccc1 | 1.45 µM |
| OCC1CCN(Cc2ccc(O)c3ncccc23)CC1 | 2.6 µM |
| Cc1cccc(Nc2nc(-c3ccccn3)nnc2-c2ccccc2)n1 | 2.98 µM |
| N#CC1(c2ccccc2)CCN(Cc2ccc(O)c3ncccc23)CC1 | 31.9 µM |

| SMILES | AC40 |
| --- | --- |
| C[C@@H](Nc1nc(-c2ccccn2)nnc1-c1ccccc1)C1CCCCC1 | 0.545 µM |
| CC(C)(C)OC(=O)N1CCN(Cc2ccc(O)c3ncccc23)CC1 | 9.12 µM |
| CC(C)(C)c1ccc(CNc2nc(-c3ccccn3)nnc2-c2ccccc2)cc1 | 0.401 µM |
| c1ccc(-c2nnc(-c3ccccn3)nc2Nc2nc3ccccc3s2)cc1 | 0.427 µM |
| Clc1cccc(CNc2nc(-c3ccccn3)nnc2-c2ccccc2)c1 | 0.953 µM |
| c1ccc(-c2nnc(Nc3nc(-c4ccccn4)nnc3-c3ccccc3)s2)cc1 | 1.08 µM |
| Oc1ccc(CN2CCC3CCCCC3C2)c2cccnc12 (configuration not stated) | 1.58 µM |
| Cc1ccc(CNc2nc(-c3ccccn3)nnc2-c2ccccc2)cc1 | 1.01 µM |
| CC(C)(C)CCNC(=O)c1cc(-c2ccccc2)on1 | > 38 µM (inactive) |
| c1ccc(-c2nnc(-c3ccccn3)nc2NCc2ccccn2)cc1 | 4.1 µM |
| c1ccc(-c2nnc(-c3ccccn3)nc2NCC2CC2)cc1 | 2.29 µM |
| c1ccc(CNc2nc(-c3ccccn3)nnc2-c2ccccc2)cc1 | 1.45 µM |
| c1ccc(-c2nnc(-c3ccccn3)nc2NCC2CCCCC2)cc1 | 1.4 µM |
| COc1ccc(CNc2nc(-c3ccccn3)nnc2-c2ccccc2)cc1 | 1.24 µM |
| O=C(NCCCn1ccnc1)c1cc(-c2ccccc2)on1 | 17.2 µM |
| c1ccc(-c2nnc(-c3ccccn3)nc2N2CCC(C3CCCCC3)C2)cc1 (configuration not stated) | 0.535 µM |
| COc1ccccc1N1CCN(Cc2ccc(O)c3ncccc23)CC1 | 0.384 µM |
| c1ccc(CCNc2nc(-c3ccccn3)nnc2-c2ccccc2)cc1 | 5.17 µM |
| c1ccc(-c2nnc(-c3ccccn3)nc2NCc2cccnc2)cc1 | 3.44 µM |
| CC1CN(Cc2ccc(O)c3ncccc23)CC(C)O1 (configuration not stated) | 12.5 µM |
| Oc1ccc(CNC2CCc3ccccc32)c2cccnc12 (configuration not stated) | 27.1 µM |
| OCC1CCN(c2nc(-c3ccccn3)nnc2-c2ccccc2)CC1 | 10.9 µM |
